This is a sample that favours compounds with a hit; in the whole collection about 1.9% have one here.
DENV2 CPE = DENV2-induced cell death inhibition. DENV2-infected cells, cytopathic effect rescue, plate reader. CPE inhibition, % at 9.99 µM. AID 651640. actives 1.7% (n = 350,000); in the data active = CPE inhibition above about 20%, passing the limit was not always enough; inconclusive = no clear call, values can overlap the other calls; tested in BHK-21 cells
Cneo AK release = causes C. neoformans cell lysis; adenylate kinase release luminescence, 4 h; normalised: neutral wells 0, clomiphene wells 100; lysis activity, % at 15 µM; actives 0.2% (n = 360,000);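 active = mean lysis activity across replicates of at least 80%, whatever share of replicates individually reach that level; inactive = mean lysis activity below 80%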
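read-out = cell lysis signal | test system = log-phase Cryptococcus neoformans yeast cells | input = cells at 5 × 10^6 per mL | medium = fresh YPD growth medium | signal = luminescent adenylate kinase detection reagent | timing = 4 h at 37 °C static, read 1 h later | dosing = single dose | controls = Clomiphene as positive lysis control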
XiGFP reactiv = activators of X-chromosome reactivation in mouse fibroblasts. XiGFP mouse fibroblasts, % GFP-positive cells imaging, 3 d; cells co-treated with 5-aza-dC sensitizer; scaled so ellipticine positive control = 100%. AID 743238. actives 0.055% (n = 360,000). activation, % at 7.58 µM;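 active = mean normalized replicate activation at least 10% and every replicate at or above 10%; inconclusive = only one of the two criteria met; inactive = mean below 10% and not all replicates reach 10%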
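System: 68-5-11 XiGFP fibroblast line; Timing: 3 days compound exposure; Compound dosing: one concentration, pinned; Benchmarks: positive control ellipticine, 6 µM final; Buffer or medium: DMEM containing 5-aza-dC.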
PGC1a acetyl inh = PGC1a acetylation modulation, inhibitor mode. actives 0.17% (n = 350,000). AID 651687. U2OS PGC1a acetylation, AlphaScreen anti-acetyl-lysine; with virally co-expressed GCN5 acetyltransferase. inhibition, % at 15.6 µM;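 active = every replicate shows inhibition of at least 40%; inconclusive = mean inhibition at least 40% but some replicate below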
FN deposit inh = fibronectin deposition inhibition; AH1F fibroblasts, Alexa488-fibronectin deposition fluorescence, overnight; inhibition, % at 12.6 µM; actives 0.086% (n = 350,000); AID 743247;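 active = mean inhibition across replicates of 30% or more, regardless of how many single replicates reach that level; inconclusive = mean under 30% yet at least half of replicates reach 30%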
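material = AH1F fibroblast monolayer depositing Alexa488-labelled fibronectin into matrix | amount = 10000 AH1F cells/well | buffer or medium = DMEM plus 2% serum, read in PBS | incubation = 1 h cell adhesion before compound, then overnight fibronectin incubation | detection = fluorescence at 485 nm excitation, 525 nm emission | evaluation = percent inhibition as loss of matrix-bound fibronectin fluorescence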
CFTR F508del cor = CFTR F508del correction in bronchial cells. CFBE cells, YFP halide quenching; stimulated with forskolin plus potentiator P3; % fluorescence drop versus neutral controls. activity (quench increase), % at 7.58 µM. actives 0.36% (n = 350,000);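 active = mean added fluorescence quench of at least 8% versus neutral control, with both replicates also reaching 8%; inconclusive = only one of the mean or replicate conditions met; inactive = mean below 8% and not both replicates reaching 8%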;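 note: cells transiently co-express mutant CFTR-F508del with the halide-sensitive YFP; corrector assay measuring rescue of mutant channel to the surface after 24 h compound exposure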
Large screens that a line does not name were inactive; ! = not confirmed by another sample.

CC(C)C(c1nnnn1Cc1ccco1)N1CCN(c2nc3ccccc3s2)CC1 (configuration not stated)	FN deposit inh 39 (no result: DENV2 CPE, XiGFP reactiv, CFTR F508del cor)
Cc1noc(C)c1NC(=O)N(C)C[C@@H]1Oc2ccc(NS(=O)(=O)c3c(C)noc3C)cc2CC(=O)N([C@@H](C)CO)C[C@@H]1C	none
O=C1CN(C(=O)COC(=O)c2c(F)cccc2Cl)c2ccccc2N1	DENV2 CPE 25.7
Cc1ccc(C(=O)Nc2nc(-c3ccccn3)cs2)cc1S(=O)(=O)N1CCOCC1	none
CCOc1cccc(-c2c(C(=O)N/N=C/c3ccc(Br)cc3)nnn2-c2nonc2N)c1	DENV2 CPE 47.5
CO[C@@H](CN(C)Cc1cc(F)ccc1F)[C@H](C)CN([C@@H](C)CO)S(=O)(=O)c1ccc(F)cc1	none
COc1ccc(CC(=O)N/N=C(\C)c2cccnc2)cc1OC	none (no result: PGC1a acetyl inh, FN deposit inh)
CC(C)C#Cc1ccc([C@@H]2[C@H](CO)N3CCCCN(CC4CC4)C[C@@H]23)cc1	DENV2 CPE 21.7 (no result: FN deposit inh)
CCCOC(=O)c1ccc(O)cc1	DENV2 CPE 26 (no result: XiGFP reactiv, FN deposit inh)
CCN(CC)c1ccc(/C=N/N2CCN(Cc3ccccc3Cl)CC2)cc1	none
COc1ccc(S(=O)(=O)N2CC[C@@H]3[C@@H](CO)Nc4ccc(-c5cccc(C#N)c5)cc4[C@@H]32)cc1	CFTR F508del cor 13
CC(C)NC(=O)N1CC[C@H]2[C@@H]1c1cc(C#Cc3cccnc3)ccc1N(C)[C@H]2CO	none
Cc1cccc(S(=O)(=O)N2CC[C@@H]3[C@@H](CO)Nc4ccc(C#Cc5cccc(F)c5)cc4[C@@H]32)c1	none
COc1ccc2c3c(n(C)c2c1)[C@H](CO)NCC31CN(C(=O)c2ccc(F)cc2)C1	DENV2 CPE 69.2 (no result: Cneo AK release, FN deposit inh)
CO[C@@H]1CN(C)C(=O)c2ccc(NC(=O)C3CC3)cc2OC[C@H](C)N(CC2CCCC2)C[C@H]1C	none
O=C(COC(=O)COc1ccccc1F)NCCc1ccc(F)cc1	CFTR F508del cor 9.1
C[C@@H]1CN([C@@H](C)CO)C(=O)c2cccc(N(C)C)c2O[C@@H]1CN(C)Cc1ccc(-c2ccccc2)cc1	none (no result: FN deposit inh)
CC1Cc2ccccc2N1S(=O)(=O)c1cccc(C(=O)N2CCN(c3ncccn3)CC2)c1 (configuration not stated)	CFTR F508del cor 8.5 (no result: Cneo AK release, PGC1a acetyl inh)
Cc1ccc(S(=O)(=O)Nc2cccc3c2O[C@@H](CN(C)C(=O)Nc2ccc4c(c2)OCO4)[C@H](C)CN([C@H](C)CO)C3=O)cc1	none (no result: FN deposit inh)
C[C@@H]1CCCCO[C@@H](CN(C)Cc2ccc(C(F)(F)F)cc2)[C@@H](C)CN([C@H](C)CO)C(=O)c2cc(NC(=O)C3CCCCC3)ccc2O1	DENV2 CPE 31 (no result: FN deposit inh)
CC(C)CC#Cc1ccc2c(c1)O[C@@H](CN(C)C(=O)CC1CC1)[C@H](C)CN([C@H](C)CO)S2(=O)=O	none (no result: Cneo AK release)
CCCCNc1ccc2c3c(cccc13)C(=O)N(CCCC)C2=O	XiGFP reactiv 123 (no result: Cneo AK release)
O=C(COC(=O)c1cccc(Br)c1)Nc1ccc2[nH]c(=O)[nH]c2c1	DENV2 CPE 73 (no result: FN deposit inh)
CO[C@H](CN(C)S(=O)(=O)c1ccc(C)cc1)[C@@H](C)CN([C@H](C)CO)S(=O)(=O)c1cccc(Cl)c1	none
C[C@H](CO)N1C[C@H](C)[C@@H](CN(C)CC2CCCC2)Oc2ncc(-c3ccc(F)cc3)cc2C1=O	none
CC(C)NC(=O)Nc1cccc2c1O[C@H](CN(C)Cc1ccc(C(=O)Nc3ccccc3N)cc1)[C@H](C)CN([C@@H](C)CO)C2=O	DENV2 CPE 21 (no result: Cneo AK release, FN deposit inh)
Cc1noc(C)c1NC(=O)Nc1ccc2c(c1)C(=O)N([C@H](C)CO)C[C@H](C)[C@H](CN(C)C(=O)Nc1cccc3ccccc13)O2	none
C[C@@H]1CN([C@@H](C)CO)C(=O)c2cc(NC(=O)Nc3ccc4c(c3)OCO4)ccc2O[C@@H](C)CCCCO[C@@H]1CN(C)S(=O)(=O)c1ccccc1	none
Nc1ccc(C#Cc2ccccc2)cc1	none (no result: DENV2 CPE, XiGFP reactiv, FN deposit inh, CFTR F508del cor)
OC[C@@H]1Nc2ccc(-c3ccccc3)cc2[C@H]2[C@@H]1CCN2Cc1ccc(F)cc1	DENV2 CPE 49
CC(C)c1ccc(CN2CCN(S(=O)(=O)c3ccc(Cl)s3)CC2)cc1	CFTR F508del cor 30
COc1ccc(CN(C)C[C@H]2OCCCC[C@H](C)Oc3ccc(NC(=O)CCC(F)(F)F)cc3C(=O)N([C@@H](C)CO)C[C@@H]2C)cc1	DENV2 CPE 44!
C[C@H]1CN([C@@H](C)CO)C(=O)c2cccc(NC(=O)c3ccc(-c4nccs4)cc3)c2O[C@H]1CN(C)Cc1ccc2c(c1)OCO2	none (no result: FN deposit inh)
COc1ccc(Oc2cc(NN3CCCCC3)c([N+](=O)[O-])cc2[N+](=O)[O-])cc1OC	DENV2 CPE 38
C[C@@H]1CCCCO[C@@H](CN(C)C(=O)Nc2ccc(C(F)(F)F)cc2)[C@@H](C)CN([C@H](C)CO)C(=O)c2cc(NC(=O)C3CCCCC3)ccc2O1	DENV2 CPE 27 (no result: FN deposit inh)
CC(=O)OCC(O)C1(O)CCC2C3CCC4=CC(=O)CCC4(C)C3C(O)CC21C (configuration not stated)	DENV2 CPE 22.4 (no result: XiGFP reactiv, FN deposit inh)
CC(=O)N1[C@H](CO)[C@H](c2ccccc2)[C@H]1CNC(=O)c1ccncc1	DENV2 CPE 21 (no result: Cneo AK release)
C[C@@H]1CN([C@H](C)CO)C(=O)c2cc(NC(=O)Nc3cccc4ccccc34)ccc2O[C@@H](C)CCCCO[C@@H]1CN(C)Cc1ccc2c(c1)OCO2	Cneo AK release 84 (no result: FN deposit inh)
C[C@H](CO)N1C[C@H](C)[C@H](CN(C)CC2CCCCC2)Oc2ccc(NC(=O)CCN3CCOCC3)cc2C1=O	none
C=CCOC(=O)[C@@]12O[C@]3(COC[C@H](c4ccccc4)N3C1=O)[C@@H]1C(=O)N(c3ccccc3)C(=O)[C@@H]12	none (no result: XiGFP reactiv, FN deposit inh)
COc1ccc(S(=O)(=O)N2CC[C@@H]3[C@@H](CO)Nc4ccc(C5=CCCCC5)cc4[C@@H]32)cc1	CFTR F508del cor 9.0 (no result: Cneo AK release)
CC1=Nc2cc(C(=O)NCC3CCCO3)ccc2Sc2ccc(C)cc21 (configuration not stated)	CFTR F508del cor 10 (no result: PGC1a acetyl inh)
N#CCCc1cccc(CCC#N)c1	DENV2 CPE 120
CO[C@H](CN(C)S(=O)(=O)c1cn(C)cn1)[C@H](C)CN(C(=O)Nc1ccc(F)cc1)[C@@H](C)CO	none
COC(=O)CC1COc2ccccc2N1C(=O)c1cccc(Cl)c1 (configuration not stated)	none (no result: DENV2 CPE, XiGFP reactiv, PGC1a acetyl inh, CFTR F508del cor)
C[C@H]1CN([C@@H](C)CO)S(=O)(=O)c2ccc(C#CC3CC3)cc2O[C@@H]1CN(C)CC1CCOCC1	none
O=C(N[C@H]1CC[C@@H](CCNS(=O)(=O)c2ccc(F)cc2)O[C@@H]1CO)C1CC1	none
